Measured values as given in ChEMBL document CHEMBL4373711, “Development of 3,5-Dinitrophenyl-Containing 1,2,4-Triazoles and Their Trifluoromethyl Analogues as Highly Efficient Antitubercular Agents Inhibiting Decaprenylphosphoryl-β-d-ribofuranose 2'-Oxidase” (J Med Chem, 2019).

Legend:
[1] = test system: Mycobacterium tuberculosis; assay: Antimycobacterial activity against multi-drug resistant Mycobacterium tuberculosis Praha 1 after 14 days; format: functional; settings: Praha 1, 336 h
Outline: (§1)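 M. tuberculosis strains (H37Rv and clinical MDR/XDR isolates) tested by microdilution in Šula's semisynthetic medium. Compounds were dissolved in DMSO and tested at 32 to 0.03 µM in twofold steps. Inoculum was a 1.0 McFarland suspension diluted 10-3. Plates were incubated at 37 °C and read at 14 and 21 days.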

[2] = test system: Mycobacterium tuberculosis; assay: Antimycobacterial activity against multi-drug resistant Mycobacterium tuberculosis Praha 1 after 21 days; format: functional; settings: Praha 1, 504 h; outline: as §1
[3] = test system: Mycobacterium tuberculosis; assay: Antimycobacterial activity against multi-drug resistant Mycobacterium tuberculosis Praha 4 after 14 days; settings: Praha 4, 336 h
[4] = test system: Mycobacterium tuberculosis; assay: Antimycobacterial activity against multi-drug resistant Mycobacterium tuberculosis Praha 4 after 21 days; format: functional; settings: Praha 4, 504 h; outline: as §1
[5] = test system: Mycobacterium tuberculosis; assay: Antimycobacterial activity against multi-drug resistant Mycobacterium tuberculosis 9449/2007 after 21 days; format: functional; settings: 9449/2007, 504 h; outline: as §1
[6] = test system: Mycobacterium tuberculosis; assay: Antimycobacterial activity against multi-drug resistant Mycobacterium tuberculosis 9449/2007 after 14 days; format: functional; settings: 9449/2007, 336 h; outline: as §1
[7] = test system: Mycobacterium tuberculosis; assay: Antimycobacterial activity against multi-drug resistant Mycobacterium tuberculosis 234/2005 after 21 days; format: functional; settings: 234/2005, 504 h; outline: as §1
[8] = test system: Mycobacterium tuberculosis; assay: Antimycobacterial activity against multi-drug resistant Mycobacterium tuberculosis 7357/1998 after 21 days; format: functional; settings: 7357/1998, 504 h; outline: as §1
[9] = test system: Mycobacterium tuberculosis; assay: Antimycobacterial activity against multi-drug resistant Mycobacterium tuberculosis 7357/1998 after 14 days; format: functional; settings: 7357/1998, 336 h; outline: as §1
[10] = test system: Mycobacterium tuberculosis; assay: Antimycobacterial activity against multi-drug resistant Mycobacterium tuberculosis 8666/2010 after 14 days; format: functional; settings: 8666/2010, 336 h; outline: as §1
[11] = test system: Mycobacterium tuberculosis; assay: Antimycobacterial activity against multi-drug resistant Mycobacterium tuberculosis 8666/2010 after 21 days; format: functional; settings: 8666/2010, 504 h; outline: as §1
[12] = Selectivity index, ratio of IC50 for human HepG2 cells to MIC>99 for antimycobacterial activity against multi-drug resistant Mycobacterium tuberculosis Praha 1 after 14 days; format: toxicity; settings: read-out: Selectivity Index
Outline: (§2)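 SI from HepG2 IC50 and M. tuberculosis MIC. HepG2 cells: DMEM + 10% FBS + 1 mM pyruvate, 10,000/well, 48 h treatment, 0.1% DMSO and 10% SDS controls, MTS absorbance at 490 nm.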

[13] = Selectivity index, ratio of IC50 for human HepG2 cells to MIC>99 for antimycobacterial activity against multi-drug resistant Mycobacterium tuberculosis Praha 1 after 21 days; format: toxicity; settings: read-out: Selectivity Index; outline: as §2
[14] = Selectivity index, ratio of IC50 for human HepG2 cells to MIC>99 for antimycobacterial activity against multi-drug resistant Mycobacterium tuberculosis Praha 4 after 14 days; format: toxicity; settings: read-out: Selectivity Index; outline: as §2
[15] = Selectivity index, ratio of IC50 for human HepG2 cells to MIC>99 for antimycobacterial activity against multi-drug resistant Mycobacterium tuberculosis Praha 4 after 21 days; format: toxicity; settings: read-out: Selectivity Index; outline: as §2
[16] = Selectivity index, ratio of IC50 for human HepG2 cells to MIC>99 for antimycobacterial activity against multi-drug resistant Mycobacterium tuberculosis 9449/2007 after 21 days; format: toxicity; settings: read-out: Selectivity Index; outline: as §2
[17] = Selectivity index, ratio of IC50 for human HepG2 cells to MIC>99 for antimycobacterial activity against multi-drug resistant Mycobacterium tuberculosis 9449/2007 after 14 days; format: toxicity; settings: read-out: Selectivity Index; outline: as §2
[18] = Selectivity index, ratio of IC50 for human HepG2 cells to MIC>99 for antimycobacterial activity against multi-drug resistant Mycobacterium tuberculosis 234/2005 after 14 days; format: toxicity; settings: read-out: Selectivity Index; outline: as §2
[19] = Selectivity index, ratio of IC50 for human HepG2 cells to MIC>99 for antimycobacterial activity against multi-drug resistant Mycobacterium tuberculosis 234/2005 after 21 days; format: toxicity; settings: read-out: Selectivity Index; outline: as §2
[20] = Selectivity index, ratio of IC50 for human HepG2 cells to MIC>99 for antimycobacterial activity against multi-drug resistant Mycobacterium tuberculosis 7357/1998 after 21 days; format: toxicity; settings: read-out: Selectivity Index; outline: as §2
[21] = Selectivity index, ratio of IC50 for human HepG2 cells to MIC>99 for antimycobacterial activity against multi-drug resistant Mycobacterium tuberculosis 7357/1998 after 14 days; format: toxicity; settings: read-out: Selectivity Index; outline: as §2
[22] = Selectivity index, ratio of IC50 for human HepG2 cells to MIC>99 for antimycobacterial activity against multi-drug resistant Mycobacterium tuberculosis 8666/2010 after 14 days; format: toxicity; settings: read-out: Selectivity Index; outline: as §2
[23] = Selectivity index, ratio of IC50 for human HepG2 cells to MIC>99 for antimycobacterial activity against multi-drug resistant Mycobacterium tuberculosis 8666/2010 after 21 days; format: toxicity; settings: read-out: Selectivity Index; outline: as §2
[24] = Selectivity index, ratio of IC50 for human A431 cells to MIC>99 for antimycobacterial activity against multi-drug resistant Mycobacterium tuberculosis Praha 1 after 14 days; format: toxicity; settings: read-out: Selectivity Index
[25] = Selectivity index, ratio of IC50 for human A431 cells to MIC>99 for antimycobacterial activity against multi-drug resistant Mycobacterium tuberculosis Praha 1 after 21 days; format: toxicity; settings: read-out: Selectivity Index
[26] = Selectivity index, ratio of IC50 for human A431 cells to MIC>99 for antimycobacterial activity against multi-drug resistant Mycobacterium tuberculosis Praha 4 after 14 days; format: toxicity; settings: read-out: Selectivity Index
[27] = Selectivity index, ratio of IC50 for human A431 cells to MIC>99 for antimycobacterial activity against multi-drug resistant Mycobacterium tuberculosis Praha 4 after 21 days; format: toxicity; settings: read-out: Selectivity Index
Outline: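 SI from A431 IC50 and M. tuberculosis MIC. A431 cells: DMEM + 10% FBS, seeded 10,000/well, treated after 24 h for 48 h, 0.1% DMSO (100%) and 10% SDS (0%) controls, MTS absorbance at 490 nm.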

[28] = Selectivity index, ratio of IC50 for human A431 cells to MIC>99 for antimycobacterial activity against multi-drug resistant Mycobacterium tuberculosis 9449/2007 after 21 days; format: toxicity; settings: read-out: Selectivity Index
[29] = Selectivity index, ratio of IC50 for human A431 cells to MIC>99 for antimycobacterial activity against multi-drug resistant Mycobacterium tuberculosis 9449/2007 after 14 days; format: toxicity; settings: read-out: Selectivity Index
[30] = Selectivity index, ratio of IC50 for human A431 cells to MIC>99 for antimycobacterial activity against multi-drug resistant Mycobacterium tuberculosis 234/2005 after 14 days; format: toxicity; settings: read-out: Selectivity Index
[31] = Selectivity index, ratio of IC50 for human A431 cells to MIC>99 for antimycobacterial activity against multi-drug resistant Mycobacterium tuberculosis 234/2005 after 21 days; format: toxicity; settings: read-out: Selectivity Index
[32] = Selectivity index, ratio of IC50 for human A431 cells to MIC>99 for antimycobacterial activity against multi-drug resistant Mycobacterium tuberculosis 7357/1998 after 21 days; format: toxicity; settings: read-out: Selectivity Index
[33] = Selectivity index, ratio of IC50 for human A431 cells to MIC>99 for antimycobacterial activity against multi-drug resistant Mycobacterium tuberculosis 7357/1998 after 14 days; format: toxicity; settings: read-out: Selectivity Index
[34] = Selectivity index, ratio of IC50 for human A431 cells to MIC>99 for antimycobacterial activity against multi-drug resistant Mycobacterium tuberculosis 8666/2010 after 14 days; format: toxicity; settings: read-out: Selectivity Index
[35] = Selectivity index, ratio of IC50 for human A431 cells to MIC>99 for antimycobacterial activity against multi-drug resistant Mycobacterium tuberculosis 8666/2010 after 21 days; format: toxicity; settings: read-out: Selectivity Index
[36] = test system: Mycobacterium tuberculosis; assay: microbe, parasite or virus in culture; settings: 234/2005, 336 h

O=[N+]([O-])c1cc(-c2nnc(SCc3ccccc3)n2Cc2ccccc2)cc(C(F)(F)F)c1
0.06 µM: MIC99 [1] | MIC99 [2] | MIC99 [3] | MIC99 [4] | MIC99 [5] | MIC99 [7] | MIC99 [8] | MIC99 [9] | MIC99 [10] | MIC99 [36]
0.125 µM: MIC99 [6] | MIC99 [11]
> 100: selectivity ratio at 336 h [12] | selectivity ratio at 504 h [13] | selectivity ratio at 336 h [14] | selectivity ratio at 504 h [15] | selectivity ratio at 504 h [16] | selectivity ratio at 336 h [17] | selectivity ratio at 336 h [18] | selectivity ratio at 504 h [19] | selectivity ratio at 504 h [20] | selectivity ratio at 336 h [21] | selectivity ratio at 336 h [22] | selectivity ratio at 504 h [23] | selectivity ratio at 336 h [24] | selectivity ratio at 504 h [25] | selectivity ratio at 336 h [26] | selectivity ratio at 504 h [27] | selectivity ratio at 504 h [28] | selectivity ratio at 336 h [29] | selectivity ratio at 336 h [30] | selectivity ratio at 504 h [31] | selectivity ratio at 504 h [32] | selectivity ratio at 336 h [33] | selectivity ratio at 336 h [34] | selectivity ratio at 504 h [35]
